Experimental data: article PMC5992689 (Molecular Therapy. Nucleic Acids, 2018)

Legend:
[1] = test system: primary cultured astrocytes; assay: Binding of FITC-labeled peptides to cultured astrocytes; assay type: cell-based, C57BL/6 mice; details: FITC-labeled peptide 1 μg/mL, 24 hr, GFAP immunostaining
Outline: (§1)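 Cells were exposed to FITC-labelled peptide at 1 μg/mL in culture medium for 24 hr, fixed in 4% PFA and immunostained for MAP2 (NSC-34, maintained in DMEM/F12 with 10% FCS), GFAP (primary astrocytes) or Iba1 (primary microglia). Primary cultures came from C57BL/6 pups 1–2 days postpartum. FITC-positive marker cells were counted by confocal microscopy in six independent wells and averaged as a percentage; experiments were run in triplicate.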

[2] = test system: primary cultured microglia; assay: Binding of FITC-labeled peptides to cultured microglia; assay type: cell-based, C57BL/6 mice; details: FITC-labeled peptide 1 μg/mL, 24 hr; for FITC labeling of primary cultured microglia (in words): Iba1 immunostaining; for percentage of FITC-positive microglia in all Iba1-positive cells: n = 6 wells
Outline: as §1

NSC-34 cells (neuron) = assay: Binding of FITC-labeled peptides to neuronal cells; assay type: cell-based; details: FITC-labeled peptide 1 μg/mL, 24 hr, MAP2 immunostaining
Outline: as §1

[3] = test system: CD86 (M1)-positive primary microglia; assay: CD86 immunocytochemistry of peptide-labeled microglia; assay type: cell-based, C57BL/6 mice; details: FITC-labeled peptide 1 μg/mL, 24 hr; n = 6 wells
Outline: (§2)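 Primary C57BL/6 microglia were isolated from 14-day mixed glial culture and incubated 24 hr with FITC-peptide at 1 μg/mL. They were then fixed in 4% PFA and immunostained for CD86 (M1) or CD206 (M2) with Alexa Fluor 555 secondaries. Marker-positive cells were counted by confocal microscopy as a percentage of FITC-positive microglia across six independent wells, with >1,000 cells in total and triplicate experiments.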

[4] = test system: CD206 (M2)-positive primary microglia; assay: CD206 immunocytochemistry of peptide-labeled microglia; assay type: cell-based, C57BL/6 mice; details: FITC-labeled peptide 1 μg/mL, 24 hr; n = 6 wells
Outline: as §2

[5] = test system: spinal cord astrocytes (GFAP) and microglia (Iba1); assay type: in vivo, C57BL/6 mice; details: 3 μg FITC-labeled peptide, intrathecal, 3 hr; MG1 compared with MG2
KT-5 cells (astrocytes) = assay: Phage display panning; assay type: binding; details: 48 of the 58 phage plaques, astrocytes (KT-5)
Outline: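 A CX7C M13 library in Tris-buffered saline (pH 7.5) was given via tail vein to C57BL/6 mice. After 5 min, blood was removed transcardially, and spinal cords were homogenised in DMEM with protease inhibitor. Phage were titrated as plaques in E. coli ER2738, amplified and re-injected for three rounds. Three 5-min in vitro panning cycles on KT-5 cells followed, and pIII inserts of 50–58 phages were sequenced.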

Substance	FITC labeling of primary cultured astrocytes (in words) [1]	FITC labeling of primary cultured microglia (in words) [2]	percentage of FITC-positive microglia in all Iba1-positive cells [2]	FITC labeling of NSC-34 cells (in words) (NSC-34 cells (neuron))	percentage of CD86-positive cells in the microglia labeled with the peptide [3] [%]	percentage of CD206-positive cells in the microglia labeled with the peptide [4] [%]	accumulation of peptide in the spinal cord tissues [5]	frequency of phage plaques (KT-5 cells (astrocytes)) [%]
C-HHSSSAR-C [MG1]	not observed	mainly present in Iba1-positive microglia	approximately 60%	not observed	40	26	greater accumulation of MG1 peptides than of MG2 peptides	–
C-LNSSQPS-C [AS1]	only observed in astrocytes	not with MAP2 staining in neurons or Iba1 staining in microglia	–	not with MAP2 staining in neurons or Iba1 staining in microglia	–	–	–	83
C-NTGSPYE-C [MG2]	not in the NSC-34 cells or astrocytes	observed only in the primary cultured microglia	approximately 40%	not in the NSC-34 cells or astrocytes	27	47	–	–
